What all share (type): cell-based
Series [1] addresses CaV1.2 LTCCs expressed in HEK293 cells (Homo sapiens, UniProt Q13936). Description: Automated planar whole-cell patch-clamp recording, CaV1.2. The method, boiled down:
(§1)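 HEK293 lines stably expressing the channel plus Kir2.1, grown in DMEM/10% FBS at 37 °C, 5% CO2, moved to 28 °C the day before. Automated whole-cell recording at room temperature; bath (mM) 120 NaCl, 20 CsCl, 10 BaCl2, pH 7.4; CsF-based internal. Current read at 0 mV, 250 ms into step from −60 mV, before and after compound or vehicle; only CdCl2 (5 mM)-sensitive current analysed, no leak subtraction.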

Series [2] addresses CaV1.2 L-type calcium channel (Homo sapiens, UniProt Q13936). The description is as above. The conditions noted are these: pH 7.4. The method, boiled down:
as §1

Series [3] addresses CaV1.3 LTCCs expressed in HEK293 cells (Rattus norvegicus, UniProt P27732). As to the kind of experiment: Automated planar whole-cell patch-clamp recording, CaV1.3. The note with it: HEK293, read-out: % Inhibition (10 μM) CaV1.3. The method, boiled down:
as §1

Sequence of CaV1.2 LTCCs expressed in HEK293 cells (Q13936 whole entry): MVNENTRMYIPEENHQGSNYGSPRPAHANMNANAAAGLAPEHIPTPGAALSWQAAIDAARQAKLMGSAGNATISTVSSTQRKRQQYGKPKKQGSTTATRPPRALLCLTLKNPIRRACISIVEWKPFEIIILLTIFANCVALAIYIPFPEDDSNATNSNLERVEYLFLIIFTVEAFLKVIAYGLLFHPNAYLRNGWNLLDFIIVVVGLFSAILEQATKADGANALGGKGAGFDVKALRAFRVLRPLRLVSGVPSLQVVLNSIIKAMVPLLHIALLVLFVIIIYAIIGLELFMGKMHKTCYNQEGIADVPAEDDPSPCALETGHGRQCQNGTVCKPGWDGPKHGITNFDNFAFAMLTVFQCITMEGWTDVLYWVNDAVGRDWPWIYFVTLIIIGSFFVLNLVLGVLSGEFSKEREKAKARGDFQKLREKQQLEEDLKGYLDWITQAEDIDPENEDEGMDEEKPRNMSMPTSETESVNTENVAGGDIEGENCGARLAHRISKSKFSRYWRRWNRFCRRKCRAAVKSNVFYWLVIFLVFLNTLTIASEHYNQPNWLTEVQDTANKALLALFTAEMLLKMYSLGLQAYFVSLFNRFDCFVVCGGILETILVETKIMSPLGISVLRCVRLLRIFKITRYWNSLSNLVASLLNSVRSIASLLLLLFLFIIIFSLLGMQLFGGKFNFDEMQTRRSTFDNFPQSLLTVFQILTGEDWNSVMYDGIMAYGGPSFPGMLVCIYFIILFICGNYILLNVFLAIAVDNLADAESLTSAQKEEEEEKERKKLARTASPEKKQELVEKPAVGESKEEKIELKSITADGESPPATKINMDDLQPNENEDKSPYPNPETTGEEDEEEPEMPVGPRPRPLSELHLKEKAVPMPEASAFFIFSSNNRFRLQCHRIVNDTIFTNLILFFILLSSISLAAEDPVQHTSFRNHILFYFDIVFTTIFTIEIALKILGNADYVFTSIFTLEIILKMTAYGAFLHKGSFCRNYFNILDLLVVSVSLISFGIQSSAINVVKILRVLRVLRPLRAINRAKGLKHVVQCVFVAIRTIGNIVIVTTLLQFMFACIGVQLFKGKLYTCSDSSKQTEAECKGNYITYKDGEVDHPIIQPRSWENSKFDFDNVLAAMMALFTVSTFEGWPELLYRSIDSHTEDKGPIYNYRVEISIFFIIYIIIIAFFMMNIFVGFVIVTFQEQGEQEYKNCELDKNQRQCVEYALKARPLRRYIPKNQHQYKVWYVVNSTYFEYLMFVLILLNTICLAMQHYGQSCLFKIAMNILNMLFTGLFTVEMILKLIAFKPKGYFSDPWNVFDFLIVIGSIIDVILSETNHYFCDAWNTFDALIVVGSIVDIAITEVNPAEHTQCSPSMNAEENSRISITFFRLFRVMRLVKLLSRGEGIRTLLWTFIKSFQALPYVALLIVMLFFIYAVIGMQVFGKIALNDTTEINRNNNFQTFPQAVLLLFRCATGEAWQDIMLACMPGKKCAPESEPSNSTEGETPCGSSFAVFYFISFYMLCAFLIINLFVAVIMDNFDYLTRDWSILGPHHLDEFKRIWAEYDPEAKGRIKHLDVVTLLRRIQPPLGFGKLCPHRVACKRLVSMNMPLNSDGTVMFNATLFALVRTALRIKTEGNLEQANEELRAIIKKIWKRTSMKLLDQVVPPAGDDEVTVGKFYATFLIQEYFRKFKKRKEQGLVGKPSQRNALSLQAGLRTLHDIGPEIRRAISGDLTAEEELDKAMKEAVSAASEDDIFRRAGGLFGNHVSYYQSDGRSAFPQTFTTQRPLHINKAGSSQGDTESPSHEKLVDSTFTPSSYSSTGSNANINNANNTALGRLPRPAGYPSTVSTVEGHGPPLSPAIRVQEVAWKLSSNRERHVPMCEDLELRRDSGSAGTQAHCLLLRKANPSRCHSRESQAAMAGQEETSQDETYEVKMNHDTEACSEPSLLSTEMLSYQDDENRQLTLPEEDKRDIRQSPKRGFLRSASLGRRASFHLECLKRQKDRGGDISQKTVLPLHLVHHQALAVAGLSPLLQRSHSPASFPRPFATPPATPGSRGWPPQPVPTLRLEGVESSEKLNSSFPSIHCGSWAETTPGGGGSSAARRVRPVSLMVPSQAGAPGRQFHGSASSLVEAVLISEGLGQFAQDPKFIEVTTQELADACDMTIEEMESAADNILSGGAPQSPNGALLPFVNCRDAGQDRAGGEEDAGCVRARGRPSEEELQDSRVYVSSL
Sequence of CaV1.2 LTCCs expressed in HEK293 cells (P54284 whole entry partner): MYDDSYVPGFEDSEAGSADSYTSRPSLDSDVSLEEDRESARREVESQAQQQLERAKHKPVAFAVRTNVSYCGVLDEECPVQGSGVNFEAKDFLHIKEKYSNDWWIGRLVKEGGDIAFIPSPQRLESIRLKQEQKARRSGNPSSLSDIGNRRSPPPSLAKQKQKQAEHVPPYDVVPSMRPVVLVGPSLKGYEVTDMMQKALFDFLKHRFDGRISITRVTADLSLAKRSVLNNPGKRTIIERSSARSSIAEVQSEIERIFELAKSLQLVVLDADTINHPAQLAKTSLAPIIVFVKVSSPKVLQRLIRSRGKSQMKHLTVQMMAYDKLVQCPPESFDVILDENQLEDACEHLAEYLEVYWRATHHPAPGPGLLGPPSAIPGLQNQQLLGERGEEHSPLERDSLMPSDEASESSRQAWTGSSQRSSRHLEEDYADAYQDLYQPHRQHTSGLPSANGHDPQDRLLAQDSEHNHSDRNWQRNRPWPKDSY
Sequence of CaV1.2 LTCCs expressed in HEK293 cells (P54289 25-946 partner limits assumed): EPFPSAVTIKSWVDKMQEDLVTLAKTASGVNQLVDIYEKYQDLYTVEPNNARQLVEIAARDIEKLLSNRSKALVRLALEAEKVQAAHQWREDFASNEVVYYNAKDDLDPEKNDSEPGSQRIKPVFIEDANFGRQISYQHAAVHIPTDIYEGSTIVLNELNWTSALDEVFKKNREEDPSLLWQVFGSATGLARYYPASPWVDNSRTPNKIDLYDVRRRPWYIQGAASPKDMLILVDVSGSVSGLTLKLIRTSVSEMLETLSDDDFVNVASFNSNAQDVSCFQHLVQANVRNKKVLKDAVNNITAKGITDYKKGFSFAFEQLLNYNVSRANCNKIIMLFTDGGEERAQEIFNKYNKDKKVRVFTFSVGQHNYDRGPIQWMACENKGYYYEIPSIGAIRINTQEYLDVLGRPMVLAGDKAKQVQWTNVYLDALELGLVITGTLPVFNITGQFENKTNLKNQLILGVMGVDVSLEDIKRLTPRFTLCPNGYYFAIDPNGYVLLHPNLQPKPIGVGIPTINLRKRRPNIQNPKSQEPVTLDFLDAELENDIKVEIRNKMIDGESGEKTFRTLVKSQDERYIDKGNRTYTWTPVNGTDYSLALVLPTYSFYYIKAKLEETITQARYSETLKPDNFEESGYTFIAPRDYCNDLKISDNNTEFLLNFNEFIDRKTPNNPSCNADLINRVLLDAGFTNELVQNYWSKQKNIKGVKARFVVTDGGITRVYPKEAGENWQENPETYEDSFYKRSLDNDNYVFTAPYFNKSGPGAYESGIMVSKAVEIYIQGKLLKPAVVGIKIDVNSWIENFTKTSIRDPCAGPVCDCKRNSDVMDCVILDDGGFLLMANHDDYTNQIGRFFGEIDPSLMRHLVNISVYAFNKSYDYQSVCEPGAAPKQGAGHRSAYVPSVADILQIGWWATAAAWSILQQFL
Sequence of CaV1.2 LTCCs expressed in HEK293 cells (P54289 947-1103 partner limits assumed): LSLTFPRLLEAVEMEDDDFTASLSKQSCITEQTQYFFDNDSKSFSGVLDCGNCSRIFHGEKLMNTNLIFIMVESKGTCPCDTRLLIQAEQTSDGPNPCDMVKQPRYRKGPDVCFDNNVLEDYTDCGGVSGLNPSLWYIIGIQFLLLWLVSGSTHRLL
Sequence of CaV1.2 L-type calcium channel (Q13936 whole entry): as the sequence (Q13936 whole entry) above
Sequence of CaV1.2 L-type calcium channel (P54284 whole entry partner): as the sequence (P54284 whole entry partner) above
Sequence of CaV1.2 L-type calcium channel (P54289 25-946 partner limits assumed): as the sequence (P54289 25-946 partner limits assumed) above
Sequence of CaV1.2 L-type calcium channel (P54289 947-1103 partner limits assumed): as the sequence (P54289 947-1103 partner limits assumed) above

In turn, `O=C1C(c2cccc([N+](=O)[O-])c2)C(=O)N(C2CCCC2)C(=O)N1CCCCc1cccc(Cl)c1` (centres unmarked) [14a, 1-(4-(3-Chlorophenyl)butyl)-3-cyclopentyl-5-(3-nitrophenyl)pyrimidine-2,4,6(1H,3H,5H)-trione] came in with an IC50 in series [1] of 3.72 µM. Also, the results for the inhibition at 10 µM in series [2] and in series [3] were 72.7% and 76.9%, respectively.

Consider `O=C1C(c2cccc(C(F)(F)F)c2)C(=O)N(CCc2cccc(Cl)c2)C(=O)N1CCCc1ccc(Cl)cc1` (centres unmarked) [14b, 1-(3-Chlorophenethyl)-3-(3-(4-chlorophenyl)propyl)-5-(3-(trifluoromethyl)phenyl)pyrimidine-2,4,6(1H,3H,5H)-trione], for which the inhibition at 10 µM was determined as 98.8% in series [2] and 95.6% in series [3].

As to `O=C1C(c2cccc(C(F)(F)F)c2)C(=O)N(CCc2cccc(Cl)c2)C(=O)N1CCCc1cccc(Cl)c1` (centres unmarked) [14c, 1-(3-Chlorophenethyl)-3-(3-(3-chlorophenyl)propyl)-5-(3-(trifluoromethyl)phenyl)pyrimidine-2,4,6(1H,3H,5H)-trione], the inhibition at 10 µM in series [2] amounted to 99.2%; in series [3] it was 97.3%.

The molecule `O=C1C(c2cccc(C(F)(F)F)c2)C(=O)N(CCc2cccc(Cl)c2)C(=O)N1CCCc1ccc(C(F)(F)F)cc1` (centres unmarked) [14d, 1-(3-Chlorophenethyl)-5-(3-(trifluoromethyl)phenyl)-3-(3-(4-(trifluoromethyl)phenyl)propyl)pyrimidine-2,4,6(1H,3H,5H)-trione] showed an IC50 in series [1] of 4.53 µM. In addition, the inhibition at 10 µM in series [2] was found to be 81.2%; in series [3], 93.1%.

`O=C1C(c2cccc(C(F)(F)F)c2)C(=O)N(CCc2cccc(Cl)c2)C(=O)N1CCCCc1ccc(Cl)cc1` (centres unmarked) [14e, 1-(3-Chlorophenethyl)-3-(4-(4-chlorophenyl)butyl)-5-(3-(trifluoromethyl)phenyl)pyrimidine-2,4,6(1H,3H,5H)-trione] yielded an IC50 in series [1] of 2.41 µM. For the same molecule, the inhibition at 10 µM was 96.1% in series [2] and 93.8% in series [3].

Take `O=C1C(c2cccc(C(F)(F)F)c2)C(=O)N(CCc2cccc(Cl)c2)C(=O)N1CCCCc1cccc(Cl)c1` (centres unmarked) [14f, 1-(3-Chlorophenethyl)-3-(4-(3-chlorophenyl)butyl)-5-(3-(trifluoromethyl)phenyl) pyrimidine-2,4,6(1H,3H,5H)-trione]: the figures for the inhibition at 10 µM in series [2] and in series [3] were 100% and 79.8%, respectively.

On to `O=C1C(c2cccc(C(F)(F)F)c2)C(=O)N(CCc2cccc(Cl)c2)C(=O)N1CCCCc1ccc(C(F)(F)F)cc1` (centres unmarked) [14g, 1-(3-Chlorophenethyl)-5-(3-(trifluoromethyl)phenyl)-3-(4-(4-(trifluoromethyl)phenyl)butyl)pyrimidine-2,4,6(1H,3H,5H)-trione], for which the inhibition at 10 µM in series [2] stood at 88.2%; in series [3] it was 82.8%.
